Shown are actives, neighbours in structure and some others; about 6.8% of the full set was active somewhere.
PHOSPHO1 block = inhibitors of human PHOSPHO1 phosphatase. Q8TCT1. recombinant PHOSPHO1, absorbance phosphatase assay. inhibition, % at 13.3 µM. hit rate 1.1% among 290,000; in the data active = inhibition above about 60%
Target sequence (Q8TCT1 whole entry, looked up): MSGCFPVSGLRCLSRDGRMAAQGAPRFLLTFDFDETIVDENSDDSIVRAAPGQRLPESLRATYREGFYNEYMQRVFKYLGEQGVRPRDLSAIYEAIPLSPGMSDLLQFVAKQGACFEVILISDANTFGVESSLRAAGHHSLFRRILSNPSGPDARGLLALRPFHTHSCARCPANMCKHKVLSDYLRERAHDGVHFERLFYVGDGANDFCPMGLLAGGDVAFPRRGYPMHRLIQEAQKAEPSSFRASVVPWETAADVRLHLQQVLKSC
HSF1 inhib = HSF1 inhibition | hit rate 0.77% among 300,000 | activity change, negative = inhibition, % at 7.5 µM (by protocol) | NIH3T3-HGL HSE-luciferase, MG132-induced, luminescence 8 h; active compounds read low;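 active = more than half of replicate wells show activity change below -50%, luminescence cut by over half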;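 also: luciferase reports HSF-1 transcriptional activity via heat shock element; 0% = median of DMSO wells and -100% = zero luminescence signal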
HCV core dimer = blocks dimerization of HCV core protein; TR-FRET GST/Flag-core106 dimerization, 1536-well; inhibition, % at 5 µM; hit rate 0.33% among 300,000;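 active = inhibition above the mean of all tested compounds plus 3 SD, set per screening campaign, cut at about 45% in these data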
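Material: GST/Flag-tagged HCV core106 proteins. Incubation: 4 h, 22.5 °C incubation. Read-out basis: inhibition (%) from 671 over 617 nm ratio. Measured by: TR-FRET, excitation 340 nm, emission 617 and 671 nm.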
ALR H2O2 inh = inhibitors of human sulfhydryl oxidase ALR. hit rate 3.8% among 290,000. purified ALR, DTT oxidation, H2O2 HRP-luminol luminescence. inhibition, % (test concentration not listed). AID 485317;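 active = mean replicate inhibition above about 79%, with every replicate also reaching it, limit read from the data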
Target sequence (P55789 whole entry, looked up): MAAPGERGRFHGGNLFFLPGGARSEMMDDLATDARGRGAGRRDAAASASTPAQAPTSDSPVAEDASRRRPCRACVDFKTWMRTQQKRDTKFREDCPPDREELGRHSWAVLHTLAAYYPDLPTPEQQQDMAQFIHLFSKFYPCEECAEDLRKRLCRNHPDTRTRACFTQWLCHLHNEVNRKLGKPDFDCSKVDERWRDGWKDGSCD
AI-2 QS mod = modulates the Vibrio harveyi AI-2 quorum sensing system; activity change, % at 7.5 µM; AID 2094; hit rate 0.4% among 300,000; Vibrio harveyi JMH597 AI-2 luminescence/OD600 ratio, 9 h; active compounds read low; strain lacks LuxN and CqsS sensors; 0 = neutral-control median; in the data active = activity change below about -75%, passing the limit was not always enough;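 also: luminescence divided by OD600 gain over 9 h not by final OD600 alone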
HSF1 activator = increases HSF-1 driven luciferase reporter signal; NIH3T3-HGL HSF-1 luciferase reporter, MG132, 8 h; 100% = twice DMSO control signal; activation, % at 9 µM; hit rate 1.7% among 300,000;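 active = mean replicate activation of at least 50% with a set share of replicates each reaching 50%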;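 also: 0% = median of the neutral control wells and 100% = twice that signal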
* marks the source's active call; other numbers are inactive results; x = no result given; ! = a repeat was not active.

SMILES	PHOSPHO1 block	HSF1 inhib	HCV core dimer	ALR H2O2 inh	AI-2 QS mod	HSF1 activator
Cc1ccc(S(=O)(=O)NCCc2nnc3ccc(SCC(=O)Nc4nc(C)cs4)nn23)cc1	-4	0	-3	98*	32	-3
Fc1cccc(CSc2ccc3nnc(-c4cccnc4)n3n2)c1	32	11	2	5	24	45
O=C(Oc1c(-c2ccccc2)oc2ccccc2c1=O)c1ccccc1	0	2	6	-4	-2	9
COc1ccc(-n2nnnc2Sc2ccc(S(=O)(=O)N3CCOCC3)cn2)cc1	85*	-8	0	x	33	15
Cn1cnc([N+](=O)[O-])c1S(=O)(=O)c1ccc(Cl)cc1	9	127	x	x	-64	150*
NC(=O)CC(NC(=O)Cc1cccc2ccccc12)c1ccc(NCCc2ccccc2F)c([N+](=O)[O-])c1 (configuration not stated)	53	5	25	-9	-6	-6
CC(C)(C)OC(=O)NNC(=S)NCc1ccc(Cl)cc1	73*	-3	0	12	11	2
CCCNc1cc(=S)nc(N)[nH]1	-83	2	-1	x	24	-3
COc1ccc(S(=O)(=O)NCC(=O)Nc2ccc(F)cc2)cc1	x	x	x	1	x	x
Cc1cc(C(=O)N2CCCC(C(=O)c3cccc(C(F)(F)F)c3)C2)n[nH]1 (configuration not stated)	44	3	-13	2	-7	4
COC(=O)c1c(SCc2cccc3ccccc23)nc(=O)[nH]c1C	25	0	-2	99*	17	8
Nc1cc(=O)[nH]c(SCC(=O)Nc2ccc(N3CCOCC3)cc2)n1	x	x	x	3	x	x
Cc1csc(C(C)NC(=O)c2ccc(OC3CCN(CCc4ccccc4)CC3)cc2)n1 (configuration not stated)	40	-6	-1	-3	12	-19
CCCn1c(SCC(=O)c2ccc(CC)cc2)n[nH]c1=O	82*	6	0	26	21	-11
Cc1cc2c(c(=O)o1)C(CCC1CCCCC1)C(C#N)=C(N)O2 (configuration not stated)	15	1	4	97*	12	-1
CCS(=O)(=O)c1ccc2oc(SCC(=O)c3c(N)n(C4CC4)c(=O)[nH]c3=O)nc2c1	x	x	x	-5	x	x
O=C1c2cccc([N+](=O)[O-])c2C(=O)N1c1ccccc1	1	2	-23	-8	10	18
Cc1nc2ccccn2c1C(=O)NNC(=S)Nc1ccc(Cl)cc1	-10	7	-13	87*	10	0
Cc1cccc(C(=O)NNC(=O)c2cc3cc4ccccc4nc3s2)c1	33	x	25	9	13	x
Cc1ccc(-c2nc(CS(=O)CC(=O)N3CCN(c4ccccc4)CC3)c(C)o2)cc1 (configuration not stated)	7	6	6	98*	18	-18
O=C(CSc1nc(=O)[nH]c2c1CCCC2)Nc1ccc(F)cc1F	x	-2	0	39	11	8
C=CCn1c(COc2ccc(Cl)cc2)nnc1SCC(=O)NCC(=O)OCC	100*	3	-3	x	36	9
CC(=O)C1=C(C)NC(SCC(=O)c2cc(Cl)ccc2Cl)=C(C#N)C1c1ccco1 (configuration not stated)	78*	15	16	-7	6	34
CCCOc1ccc(/C(O)=C2/C(=O)C(=O)N(CCN(C)C)C2c2ccc(O)c(OC)c2)cc1 (configuration not stated)	29	-77*	x	x	12	-80
Oc1ccc(CCNc2c3ccccc3nc3ccccc23)cc1O	18	9	-6	99*	14	32
SMILES	PHOSPHO1 block	HSF1 inhib	HCV core dimer	ALR H2O2 inh	AI-2 QS mod	HSF1 activator
CC(=O)Nc1ccc(-n2nnnc2SCC(=O)NC2CCCC2)cc1	16	-7	9	-1	6	-4
C[C@@H]1C[C@H]2[C@@H]3CCC4=CC(=O)C=C[C@]4(C)[C@@]3(F)[C@@H](O)C[C@]2(C)[C@@]1(O)C(=O)CO	x	-53*	0	-1	7	-61
O=C(COc1ccc(Cl)cc1Br)Nc1nnc(C2CC2)s1	x	x	x	-1	x	x
CC(C)c1ccc(/C=C2\CC/C(=C\C=N\N(C)C)C2=O)cc1	23	18	11	96*	22	26
CCOc1ccc(NC(=O)CN(C)C(=O)c2ccc3c(c2)C(=O)N(CCC(C)C)C3=O)cc1OCC	x	-6	-3	-6	19	-2
S=c1nc(C2COc3ccccc3O2)[nH][nH]1 (configuration not stated)	37	-6	2	-4	-1	-4
COc1ccc(C(=O)Nc2ccccc2C(N)=O)cc1	-36	8	-3	-5	x	19
COc1ccc(C(=O)NC(=S)NNC(=O)CNC(=O)C2CCCCC2)cc1	9	0	-1	99*	48	3
COC(=O)/C(=C\Nc1ccc(Oc2ccc(F)cc2F)nc1)NC(=O)c1ccccc1	25	-5	-1	-8	20	7
Cc1cccc(-n2nnnc2SCC(=O)c2cc(C)n(Cc3ccco3)c2C)c1	76*	13	2	-11	4	22
Cc1cccc(C)c1OCC(=O)N/N=C/C=C/c1ccco1	36	63	-9	-17	10	81*
Cc1occc1-c1nnc(SCC(=O)Nc2ccccc2)n1C(C)c1ccccc1 (configuration not stated)	7	12	15	-4	-10	12
COc1ccc(CC(=O)Nc2cc(Cl)ccc2O)cc1	14	1	-1	-10	-94*	7
O=c1[nH]c2ccc(NC(=S)Nc3ccccc3)cc2[nH]1	16	1	-7	90*	37	4
COc1ccc2[nH]c(C(=O)O)c(NS(=O)(=O)c3ccc(Cl)s3)c2c1	-12	4	-2	99*	15	0
CCCc1[nH]c2ccc(C#N)cc2c1CCC	36	0	-3	97*	20	-5
CCCN1CC(=O)N2C(c3ccccc3)c3[nH]c4ccccc4c3C[C@H]2C1=O (some centres not stated)	-25	-5	x	-6	54	8
CCOC(=O)c1ccc(N=Cc2nc(-c3ccccc3)oc2OC(C)=O)cc1	7	8	0	94*	37	21
Cc1ccnc(SCC(=O)N2CCN(c3ccccc3)CC2)n1	11	-10	3	98*	7	-3

High-throughput results deposited in PubChem BioAssay by several laboratories.
